ABCB6 inh 2 = blocks the human ABCB6 transporter; Q9NP58; K562-ABCB6 porphyrin accumulation, flow cytometry, 1 h; stronger effect = lower value; fluorescence ratio to DMSO, % at 10 µM; 360,000 compounds, 0.19% hits; AID 602162;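 active = fluorescence ratio to DMSO below 75%, the collection mean minus 3 SD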;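 note: signal is porphyrin accumulated inside mitochondria; lower ratio means ABCB6 inhibition with less porphyrin fluorescence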
STAT3 activator = activators of IL-6 induced STAT3 signaling; U3A cells, IL-6 STAT3-luciferase reporter, luminescence; 100% = signal with IL-6 EC80 alone; 190,000 compounds, 0.91% hits; activation (% of control), % at 5.6 µM;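 active = activation above the screen-wide mean of compound activation plus 3 SD, cut at about 130% in these data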
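Test system: human U3A cells carrying STAT3-luciferase construct; control set: IL-6-only wells as 100% reference; timing: compound pre-incubation 1 h before IL-6, then 6 h stimulation at 37 °C; also added: IL-6 stimulus at 33 ng/mL final; evaluation: % activation versus median of IL-6-stimulated wells; detection: reporter luminescence signal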
AHR activator = human AHR activation | P35869 | AHR-responsive luciferase reporter cells, luminescence | activation, % at 5 µM | 320,000 compounds, 2.5% hits | AID 2796; in the data active = activation above about 47%
Target sequence (P35869 whole entry, looked up): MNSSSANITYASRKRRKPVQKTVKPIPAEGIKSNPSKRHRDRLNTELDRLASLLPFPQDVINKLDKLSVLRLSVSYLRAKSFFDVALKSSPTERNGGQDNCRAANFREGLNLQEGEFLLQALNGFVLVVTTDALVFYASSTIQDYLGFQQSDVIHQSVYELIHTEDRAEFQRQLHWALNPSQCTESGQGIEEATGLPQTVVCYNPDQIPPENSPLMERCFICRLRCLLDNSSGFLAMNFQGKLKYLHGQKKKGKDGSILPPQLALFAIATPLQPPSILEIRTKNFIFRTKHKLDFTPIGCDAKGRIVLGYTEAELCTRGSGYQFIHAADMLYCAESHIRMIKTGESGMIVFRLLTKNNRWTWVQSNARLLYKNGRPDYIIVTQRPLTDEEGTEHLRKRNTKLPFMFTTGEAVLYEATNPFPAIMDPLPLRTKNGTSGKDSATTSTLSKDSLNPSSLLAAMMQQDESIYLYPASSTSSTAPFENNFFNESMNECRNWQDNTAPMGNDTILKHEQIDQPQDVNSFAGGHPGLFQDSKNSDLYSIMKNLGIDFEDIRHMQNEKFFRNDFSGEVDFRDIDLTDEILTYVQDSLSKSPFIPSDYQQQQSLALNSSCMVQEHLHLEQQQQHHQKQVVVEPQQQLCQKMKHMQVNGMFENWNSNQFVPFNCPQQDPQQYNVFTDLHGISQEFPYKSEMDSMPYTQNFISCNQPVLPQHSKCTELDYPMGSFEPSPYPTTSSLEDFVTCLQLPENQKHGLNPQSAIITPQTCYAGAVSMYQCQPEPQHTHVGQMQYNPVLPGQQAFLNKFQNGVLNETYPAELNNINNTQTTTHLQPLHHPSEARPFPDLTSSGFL
GAA850 FXN act = increases GAA850 frataxin promoter reporter activity; HEK293 lucGAA850 FXN promoter luciferase reporter, 24 h; percent of 10 µM SAHA response; activation, % at 6 µM; 360,000 compounds, 0.56% hits; AID 540364;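 active = activation above the average of all compounds screened plus 3 SD, cutoff fixed separately per campaign, cut at about 7.5% in these data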
Numbers stand for hits; n = inactive; x = not tested or not shown. In the library only some 3.3% were active in any assay of this set; here they are far more common.

SMILES	ABCB6 inh 2	STAT3 activator	AHR activator	GAA850 FXN act
O=C(Nc1ccc2c(c1)OCO2)c1cnn2cccnc12	n	n	108	n
COc1ccc(CNn2c(C)nc3ccccc3c2=O)cc1	n	n	70	n
Cc1sc2c(c1C)C(=O)NC(c1cccc(O)c1)N2 (stereo not given)	x	144	55	x
CN1C(=O)C(O)(c2sc(N)nc2-c2ccccc2)c2ccccc21 (stereo not given)	n	n	n	n
Cc1cc2c3ccccc3ncn2n1	n	x	n	n
CCCCNC(=O)c1[nH]c(C)c(C(C)=O)c1C	n	n	67	n
O=[N+]([O-])c1ccc(CSCc2ccc([N+](=O)[O-])cc2)cc1	n	x	x	n
COc1ccccc1NC(=O)c1cc([N+](=O)[O-])ccc1NCCN1C(=O)CCC1=O	n	n	51.1	n
CN(CC(=O)Nc1cccc(Cl)c1)S(=O)(=O)c1ccc2[nH]c(=O)oc2c1	n	x	n	n
Cc1ccc2nc(-c3ccccn3)oc2c1	n	n	61	n
Clc1ccc(/C=C/c2nc3ccccc3[nH]2)cc1	n	n	n	n
Cc1ccc(-c2cc3nc(C)cc(C)n3n2)cc1	n	152	62	n
COc1ccc(Nc2nccc3c2nnn3C)cc1	n	n	62	n
CCCc1ccc(OCc2ccc(C(=O)NN)o2)c(OC)c1	n	x	56	n
COc1cc(/C=N/NC(=O)C(Cc2c[nH]c3ccccc23)NC(=O)OCC(C)C)cc([N+](=O)[O-])c1OCc1ccccc1 (stereo not given)	n	n	64.2	n
CC(=O)NCC1(O)CCCC(C)C1 (stereo not given)	n	x	n	n
O=C(O)CCC(=O)Nc1nc2ccccc2s1	n	n	n	n
Brc1ccc(-c2nnc3sc(CNC4CCCC4)cn23)cc1	n	n	n	n
Cc1cccc2c(N=Nc3ccccc3)c(O)[nH]c12	n	x	76	n
O=C(CCNS(=O)(=O)c1ccc(Cl)cc1)N1CCCCCC1	n	x	n	n
Cc1ccc(-c2cc(-c3ccccc3Cl)[nH]n2)c(O)c1	n	n	86	n
COc1ccc(-c2cc(=O)c3cc(OC)c(OC)cc3[nH]2)cc1	n	n	62	n
CCN(CC)C(=O)CSc1nc2ncc(Br)cc2[nH]1	n	n	63	n
O=C(NC(=S)Nc1cc(-c2nc3ccccc3[nH]2)ccc1Cl)c1ccc2c(c1)OCO2	n	n	84	n
c1cncc(Nc2nc(-c3cccs3)cs2)c1	n	141.4	58.1	n
SMILES	ABCB6 inh 2	STAT3 activator	AHR activator	GAA850 FXN act
Cc1cccc(N2C(=O)NC3(CCCCC3)C2=O)c1	n	n	n	n
Cc1ccc(S(=O)(=O)NNC(=O)Nc2ccc(C)c(C)c2)c(C)c1	n	x	n	n
CNC(=O)NNC(=O)c1csc(Cc2c(Cl)sc3ccc(Cl)cc23)n1	n	x	47	n
CC1(C)CC(=O)N(c2ccc(C#N)cc2)C(=O)C1	n	x	n	n
COc1ccc(S(=O)(=O)N(CC(=O)Nc2ccc3c(c2)OCO3)c2ccccc2OC)cc1	n	n	47.1	n
CC(C)OC(=O)/C(=C\c1cccnc1)NC(=O)c1ccccc1	n	n	n	n
COc1ccc(OC)c(NC(=O)C2CCCN(S(=O)(=O)c3c(C)noc3C)C2)c1 (stereo not given)	n	n	n	n
CCOc1ccccc1N(CC(=O)Nc1ccc2c(c1)OCO2)S(C)(=O)=O	n	n	69.4	n
COc1cc2c(cc1OC)-c1cc(Nc3ccccc3)nc(=O)n1CC2	n	x	n	n
Cn1cccc1CNC(=O)Nc1ccc(Cl)cc1	n	n	75	n
O=C(c1ccccc1Cl)N1CCC(c2nc3c(nnn3Cc3ccco3)c(=O)[nH]2)CC1	n	n	n	n
CCOC(=O)C1(Cc2ccccc2Cl)CCN(C(=O)c2cnccn2)CC1	n	n	n	n
Cc1ccc2[nH]c(=O)c3cc(C(=O)N4CCN(C(=O)c5ccco5)CC4)sc3c2c1	n	n	78	n
CCn1nc(C)cc1C(=O)N1CCc2c([nH]c3ccccc23)C1c1cc(F)ccc1F (stereo not given)	n	150	n	n
O=C(N/N=C\c1cccs1)c1sccc1-n1cccc1	n	n	66.5	n
C(=N\Nc1nc2ccccc2[nH]1)/c1cccc2cccnc12	n	x	n	n
O=C(NC1CCCC1)C(c1ccccn1)N(C(=O)c1csnn1)c1ccccc1Br (stereo not given)	n	x	n	n
Oc1ccccc1-c1cc(-c2ccc(F)cc2)n[nH]1	n	x	74	n
O=C(/C=C/c1ccc2c(c1)OCO2)N1CCOCC1	n	n	55	n
O=C(Cn1c(=O)n(Cc2ccco2)c(=O)c2ccccc21)Nc1cccc(Cl)c1	n	n	n	n
CCN(CC(=O)c1c(N)n(C)c(=O)n(C)c1=O)c1cccc2ccccc12	n	n	50.0	n
COc1ccc(/C=N/n2c(=O)[nH]c3c([nH]c4ccc(Br)cc43)c2=O)cc1CN1CCOCC1	n	n	56	n
Cc1ccc2c(C(=O)CN3CCN(C(=O)c4ccco4)CC3)c(C)[nH]c2c1	n	x	53	n
CCN(C(=O)/C=C/c1ccc2c(c1)OCO2)c1ccccc1	n	n	70	n
Cc1ccc(C#N)c(SCc2cc3c(cc2Cl)OCO3)n1	n	n	51	n
SMILES	ABCB6 inh 2	STAT3 activator	AHR activator	GAA850 FXN act
Cc1cc(OCC(=O)NCCN2CCOCC2)c2c(C)c(C)c(=O)oc2c1	n	x	n	n
Cc1cccc(NC(=O)Nc2ccc(C)c(C)c2)n1	n	134.9	n	n
CN(c1ccc(O)cc1)c1nc(-c2cccs2)cs1	n	n	47	n
O=C(Nc1cc(Cl)ccc1Oc1ccccc1)c1ccccc1F	n	n	65.0	n
NS(=O)(=O)c1ccc(CCNC(=O)Cc2ccccc2[N+](=O)[O-])cc1	n	133	x	n
COc1cc(/C=N/NC(=O)Cn2cnc3ccccc3c2=O)ccc1O	n	x	n	n
CCn1cc(C(=O)NC2CCCc3c2cnn3-c2cccc(C)c2C)cn1 (stereo not given)	65.0	x	n	n
CCOC(=O)c1sc(=NC(=O)c2ccco2)n(C)c1C	n	142.8	n	n
CCCCC(CC)CNC(=O)c1[nH]c(C)c(C(C)=O)c1C (stereo not given)	n	n	n	n
CN=C1S/C(=C\c2cn(CC(=O)OC)c3ccccc23)C(=O)N1C	n	135	n	n
CCc1c(C)nc(SCC(=O)c2cccs2)c(C#N)c1C	n	149.4	94.0	n
Cc1ccc(-c2cc(-c3ccc(C)cc3O)[nH]n2)cc1	n	x	68	n
COc1ccccc1/C=N\NC(=O)c1ccc(COc2ccc(C)c(C)c2)o1	n	x	49	n
COc1ccc(N2CCN(C(=O)c3cc(S(=O)(=O)N4CCCCCC4)ccc3OC)CC2)cc1	n	x	x	n
O=C(Nc1ccc(F)cc1)Nc1csc2ccccc12	n	x	75	n
Cc1csc2ncc(C(=O)NCc3ccc4c(c3)OCO4)c(=O)n12	x	x	78	x
O=C(O)CCC(=O)N1CCN(c2ncccc2C(F)(F)F)CC1	n	x	n	n
Cc1ccccc1N=CC1=C(O)c2ccccc2C1=O	n	n	n	n

High-throughput results from PubChem BioAssay.
